Data on one compound can be found in ChEMBL document CHEMBL1649438, “Activities of ceftobiprole and other cephalosporins against extracellular and intracellular (THP-1 macrophages and keratinocytes) forms of methicillin-susceptible and methicillin-resistant Staphylococcus aureus” (Antimicrob Agents Chemother, 2009).

SMILES strings stand for the structures. In brackets after ≈: the same amount, converted by molar mass.

Assay [1] concerns Staphylococcus aureus. The experiment in a line: Antimicrobial activity against hospital-acquired vancomycin-resistant Staphylococcus aureus VRS1 infected in human THP-1 cells assessed as change in bacterial count after 24 hrs at pH 5.5. It counts as functional, cell-based. Particulars: VRS1, THP-1, 24 h. The gist of the method: (§1)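 THP-1 macrophages infected as described previously, with a postphagocytosis inoculum of 1.5 × 10⁶ to 3.0 × 10⁶ CFU/mg cell protein. Cells were exposed 24 h to increasing extracellular antibiotic concentrations. Response is the change in log10 CFU/mg protein from the inoculum (n = 3), fitted to a Hill function. E0 and Emax were extrapolated to infinitely low and high concentrations. EC50 and static concentration (graphical interpolation) are expressed as multiples of the broth MIC at pH 5.5 or 7.4.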

The test system of assay [2] is Staphylococcus aureus. The experiment in a line: Antimicrobial activity against methicillin-susceptible Staphylococcus aureus NRS52 infected in human THP-1 cells assessed as change in bacterial count after 24 hrs at pH 5.5. It counts as functional, organism-based. Particulars: NRS52, THP-1, 24 h. In a few lines:
as §1

Assay [3] has as its system Staphylococcus aureus. The experiment in a line: Antimicrobial activity against methicillin-susceptible Staphylococcus aureus ATCC 11632 infected in human THP-1 cells assessed as bacterial count per mg of cell protein at high extracellular compound concentration after 24 hrs at pH 7.4. It counts as functional. The gist of the method: (§2)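 Human THP-1 macrophage-like cells were infected with S. aureus to a postphagocytosis inoculum of 1.5 × 10^6 to 3.0 × 10^6 CFU/mg cell protein. Cells were then exposed 24 h to increasing extracellular antibiotic concentrations. Response was the log10 CFU change per mg protein from the postphagocytosis inoculum, n = 3. A Hill function was fitted on log-transformed axes. E0 and Emax were extrapolated to infinitely low and high concentrations. Cs was read by graphical interpolation. Concentrations were expressed as multiples of the broth MIC at pH 5.5 or pH 7.4.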

Assay [4] has as its system Staphylococcus aureus. The experiment in a line: Antimicrobial activity against hospital-acquired vancomycin-intermediate Staphylococcus aureus NRS18 infected in human THP-1 cells assessed as change in bacterial count after 24 hrs. It counts as functional, organism-based. As to conditions: NRS18, THP-1, 24 h. In a few lines:
as §1

In assay [5] the test system is Staphylococcus aureus. The experiment in a line: Antimicrobial activity against methicillin-susceptible Staphylococcus aureus ATCC 11632 infected in human THP-1 cells assessed as change in bacterial count after 24 hrs at pH 5.5. It counts as functional, organism-based. Particulars: ATCC 11632, THP-1, 24 h. In a few lines:
as §1

In assay [6] the test system is Staphylococcus aureus. The experiment in a line: Antimicrobial activity against hospital-acquired vancomycin-intermediate Staphylococcus aureus NRS126 infected in human THP-1 cells assessed as change in bacterial count after 24 hrs at pH 7.4. As to conditions: NRS126, THP-1, 24 h. It counts as functional, organism-based. The gist of the method: as §1
Assay [7] has as its system Staphylococcus aureus. The experiment in a line: Antimicrobial activity against methicillin-susceptible Staphylococcus aureus NRS52 infected in human THP-1 cells assessed as bacterial count per mg of cell protein at high extracellular compound concentration after 24 hrs at pH 5.5. It counts as functional. The gist of the method:
as §2

Assay [8] relates to Staphylococcus aureus. The experiment in a line: Antimicrobial activity against Panton-valentine leucocidin-positive community-acquired methicillin-resistant Staphylococcus aureus N4090440 infected in human THP-1 cells assessed as bacterial count per mg of cell protein at low extracellular compound concentration after 24 hrs. It counts as functional. In a few lines: (§3)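 THP-1 human macrophages infected with S. aureus (postphagocytosis inoculum 1.5 × 10^6 to 3.0 × 10^6 CFU/mg cell protein), then incubated 24 h with increasing extracellular antibiotic concentrations. Change in log10 CFU/mg cell protein from the postphagocytosis inoculum, n = 3. Hill function fitted on log-transformed data. Low-concentration value (E0) and high-concentration value (Emax) are extrapolated. Where a pH is given, concentrations are expressed as multiples of the broth MIC at that pH.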

Assay [9] concerns Staphylococcus aureus. The experiment in a line: Antimicrobial activity against Panton-valentine leucocidin-positive community-acquired methicillin-resistant Staphylococcus aureus STA 228 infected in human THP-1 cells assessed as change in bacterial count after 24 hrs at pH 5.5. It counts as functional, organism-based. As to conditions: STA 228, THP-1, 24 h. In a few lines:
as §3

The subject of assay [10] is Staphylococcus aureus. The experiment in a line: Antimicrobial activity against Panton-valentine leucocidin-positive community-acquired methicillin-resistant Staphylococcus aureus N4042228 infected in human THP-1 cells assessed as bacterial count per mg of cell protein at low extracellular compound concentration after 24 hrs. It counts as functional. The gist of the method: as §3

Assay [11] relates to Staphylococcus aureus. The experiment in a line: Antimicrobial activity against Panton-valentine leucocidin-positive community-acquired methicillin-resistant Staphylococcus aureus NRS192 infected in human THP-1 cells assessed as bacterial count per mg of cell protein at high extracellular compound concentration after 24 hrs at pH 5.5. It counts as functional. The gist of the method: as §3

Assay [12] deals with Staphylococcus aureus. The experiment in a line: Antimicrobial activity against methicillin-susceptible Staphylococcus aureus NRS52 infected in human THP-1 cells assessed as change in bacterial count after 24 hrs. It counts as functional, organism-based. Particulars: NRS52, THP-1, 24 h. The gist of the method:
as §1

Assay [13] has as its system Staphylococcus aureus. The experiment in a line: Antimicrobial activity against Panton-valentine leucocidin-positive community-acquired methicillin-resistant Staphylococcus aureus isolate MEH2225605 infected in human THP-1 cells assessed as change in bacterial count after 24 hrs at pH 7.4. It counts as functional, organism-based. Particulars: isolate MEH2225605, THP-1, 24 h. In a few lines: as §3

The test system of assay [14] is Staphylococcus aureus. The experiment in a line: Antimicrobial activity against hospital-acquired vancomycin-intermediate Staphylococcus aureus NRS126 infected in human THP-1 cells assessed as bacterial count per mg of cell protein at low extracellular compound concentration after 24 hrs at pH 5.5. It counts as functional. The gist of the method:
as §1

For assay [15], the system named is Staphylococcus aureus. The experiment in a line: Bacteriostatic activity against methicillin-susceptible Staphylococcus aureus NRS52 infected in human THP-1 cells assessed as change in bacterial count after 24 hrs at pH 5.5. It counts as functional. The gist of the method: as §2
In assay [16] the test system is Staphylococcus aureus. The experiment in a line: Antimicrobial activity against methicillin-susceptible Staphylococcus aureus […] infected in human THP-1 cells assessed as bacterial count per mg of cell protein at low extracellular compound concentration after 24 hrs. It counts as functional. The gist of the method: as §2
Assay [17] concerns the target T1, MecA (Staphylococcus aureus, UniProt Q7DHH4).
T1 sequence (Q7DHH4 whole entry): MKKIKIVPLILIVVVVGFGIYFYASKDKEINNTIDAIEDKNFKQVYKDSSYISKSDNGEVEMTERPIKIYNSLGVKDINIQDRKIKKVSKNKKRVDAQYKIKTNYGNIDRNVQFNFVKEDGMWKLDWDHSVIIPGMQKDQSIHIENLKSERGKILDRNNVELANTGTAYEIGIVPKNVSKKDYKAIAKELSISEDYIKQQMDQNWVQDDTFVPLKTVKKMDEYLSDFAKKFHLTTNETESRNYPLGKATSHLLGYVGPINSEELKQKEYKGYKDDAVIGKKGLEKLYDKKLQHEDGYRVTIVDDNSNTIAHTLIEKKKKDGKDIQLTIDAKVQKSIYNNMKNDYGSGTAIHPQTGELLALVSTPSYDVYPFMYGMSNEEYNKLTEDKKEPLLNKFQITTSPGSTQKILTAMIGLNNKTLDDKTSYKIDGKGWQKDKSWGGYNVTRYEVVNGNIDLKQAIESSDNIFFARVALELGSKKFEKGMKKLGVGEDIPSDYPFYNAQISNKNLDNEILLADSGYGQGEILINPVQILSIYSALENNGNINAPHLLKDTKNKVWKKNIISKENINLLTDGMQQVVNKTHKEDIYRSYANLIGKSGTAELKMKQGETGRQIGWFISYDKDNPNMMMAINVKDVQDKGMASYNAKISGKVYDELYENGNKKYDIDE
The experiment in a line: Binding affinity to Staphylococcus aureus ATCC […] PBP2a by Western blotting at pH 7.4 in presence of 100 uM Bocillin FL. The gist of the method:
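Soluble truncated PBP 2a (ΔM1-Y23) was expressed in E. coli Rosetta 2(DE3) and purified. It was preincubated 25 min at 37°C with increasing cephalosporin concentrations, then 100 μM Bocillin FL was added for 25 min at 37°C at pH 5.5 or 7.4. Samples were run on SDS-PAGE and blotted with anti-bodipy antibody plus HRP secondary. Bands were detected by chemiluminescence and quantified by densitometry.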

For the compound `Nc1nc(/C(=N/O)C(=O)N[C@@H]2C(=O)N3C(C(=O)O)=C(/C=C4\CCN([C@@H]5CCNC5)C4=O)CS[C@H]23)ns1` [CEFTOBIPROLE], the EC50 in assay [1] turned out to be 0.77 × MIC; in assay [2], 0.41 × MIC; in assay [4], 0.26 µg/mL (≈ 0.486 µM); in [5], 0.41 × MIC; in assay [6] it was 0.28 ×MIC; in [9], 0.54 × MIC. Also, the EC50 in [12] was 0.19 µg/mL (≈ 0.355 µM); in assay [13], 0.33 ×MIC. Also, the log10cfu was -1.04 in assay [3]; 1.04 in assay [7]; 3.39 in assay [8]; 3.45 in assay [10]; -1.02 in assay [11]; 2.63 in [14]. The log10cfu in [16] stood at 3.49. Further, in [15], the Activity is 1.19 × MIC. The IC50 (as a rule, the concentration at which inhibition is half-maximal) in assay [17] stood at 8 µM.
